{"data": "Measured values pooled from the literature", "target": "Serine/threonine-protein kinase PAK 5 (PAK5, Homo sapiens, UniProt Q9P286)", "note": "Protocols differ between the studies behind these lines."}
{"Structure (SMILES)": "Cc1ccc(Nc2nccc(N(C)c3ccc4c(C)n(C)nc4c3)n2)cc1S(N)(=O)=O", "observed": "cell-free assay", "mode": "inhibitor", "tested at": "0.5 µM", "measurement": "remaining signal", "result": "95.4%"}
{"Structure (SMILES)": "FC(F)(F)c1ccc2c(c1)nc(-c1cccnc1)n2C1CC1", "observed": "cell-free assay", "technique": "competition with immobilised ligand", "tested at": "1 µM", "measurement": "remaining binding", "result": "100%"}
{"Structure (SMILES)": "CC/C(=N\\NC(=O)NCc1cccc(O)c1)c1ccc(O)c(C)c1O", "observed": "enzyme activity", "mode": "inhibitor", "tested at": "0.1 µM", "measurement": "inhibition", "result": "-3.9%"}
{"Structure (SMILES)": "COc1cc2ncnc(Nc3ccc(Oc4ccccc4)cc3C)c2cc1OC", "observed": "enzyme activity", "mode": "inhibitor", "tested at": "1 µM", "measurement": "inhibition", "result": "1%"}
{"Structure (SMILES)": "Cc1sc(C(=O)NC2COC2)cc1-n1cc(NC(=O)Nc2c(F)cccc2Cl)cn1", "observed": "enzyme activity", "mode": "inhibitor", "tested at": "10 µM", "measurement": "remaining activity", "result": "103%"}
{"Structure (SMILES)": "Cc1nccc(COC(=O)N2C[C@@H]3[C@@H](CNC(=O)c4ccc5[nH]nnc5c4)[C@@H]3C2)n1", "observed": "cell-free assay", "technique": "competition with immobilised ligand", "tested at": "1 µM", "measurement": "remaining binding", "result": "92%"}
{"Structure (SMILES)": "CCN(CC)CCNC(=O)c1c(C)[nH]c(/C=C2\\C(=O)Nc3ccc(F)cc32)c1C", "observed": "enzyme activity", "mode": "inhibitor", "tested at": "10 µM", "measurement": "inhibition", "result": "55%"}
{"Structure (SMILES)": "CN(C)c1nccc(-c2cnc3ncccn23)n1", "observed": "binding", "tested at": "1 µM", "measurement": "remaining binding", "result": "78%"}
{"Structure (SMILES)": "Oc1cccc(-c2nc(N3CCOCC3)c3oc4ncccc4c3n2)c1", "observed": "enzyme activity", "mode": "inhibitor", "tested at": "10 µM", "measurement": "remaining activity", "result": "112%"}
{"Structure (SMILES)": "CC(C)(C)C(=O)c1sc(NC2CCCCC2)nc1N", "observed": "enzyme activity", "mode": "inhibitor", "tested at": "10 µM", "measurement": "remaining activity", "result": "110%"}
{"Structure (SMILES)": "CCC(=O)N[C@@H]1CC[C@H](C(=O)N(C)c2ccc(-c3nc4ccccc4o3)cc2)C1", "observed": "cell-free assay", "technique": "competition with immobilised ligand", "tested at": "1 µM", "measurement": "remaining binding", "result": "100%"}
{"Structure (SMILES)": "CNC(=O)c1cc(Oc2ccc(NC(=O)Nc3ccc(Cl)c(C(F)(F)F)c3)cc2)ccn1", "observed": "enzyme activity", "mode": "inhibitor", "tested at": "10 µM", "measurement": "inhibition", "result": "-21%"}
{"Structure (SMILES)": "O=C(Nc1cnn(-c2csc(C(=O)NC3COC3)c2)c1)Nc1ccccc1Cl", "observed": "enzyme activity", "mode": "inhibitor", "tested at": "5 µM", "measurement": "remaining activity", "result": "92.1%"}
{"Structure (SMILES)": "O=C1Nc2ccc(Cl)cc2C1=Cc1cc(Cl)c(O)c(Cl)c1", "observed": "cell-free assay", "tested at": "0.5 µM", "measurement": "remaining signal", "result": "91.5%"}
{"Structure (SMILES)": "O=C(O)[C@H]1[C@H](Cn2nnc3ccccc3c2=O)CC[C@@H]1C(=O)c1ccc(OCCC2CCOCC2)cc1", "observed": "cell-free assay", "technique": "competition with immobilised ligand", "tested at": "1 µM", "measurement": "remaining binding", "result": "98%"}
{"Structure (SMILES)": "FC(F)(F)Oc1cccc(-c2cnc3ccc(-c4ccncc4)nn23)c1", "observed": "enzyme activity", "mode": "inhibitor", "technique": "radiometric", "tested at": "1 µM", "measurement": "activity vs control", "result": "72%"}
{"Structure (SMILES)": "COCCOc1nc(-c2ccc(Cl)nc2)nc2c1CN(C(=O)c1ncn3ccccc13)CC2", "observed": "cell-free assay", "technique": "competition with immobilised ligand", "tested at": "0.1 µM", "measurement": "remaining binding", "result": "100%"}
{"Structure (SMILES)": "CCN(CC)c1ccc(C2=NNC(=O)CC2C)cc1[N+](=O)[O-] (centres unmarked)", "observed": "enzyme activity", "mode": "inhibitor", "tested at": "10 µM", "measurement": "remaining activity", "result": "5%"}
{"Structure (SMILES)": "Cc1c[nH]c2nccc(Oc3c(F)cc(Nc4cc(Cl)nc(N)n4)cc3F)c12", "observed": "cell-free assay", "technique": "competition with immobilised ligand", "tested at": "0.1 µM", "measurement": "remaining binding", "result": "92%"}
{"Structure (SMILES)": "CCCOc1ccc(OC)c(F)c1C(=O)c1ccc(C(=O)N[C@@H]2CNC[C@H]2NC(=O)c2ccc3[nH]ncc3c2)cc1", "observed": "enzyme activity", "mode": "inhibitor", "tested at": "10 µM", "measurement": "remaining activity", "result": "85%"}
{"Structure (SMILES)": "Cc1ccc(C(=O)NCc2ccsc2)cc1C#Cc1cn(C(C)C)c2ncnc(N)c12", "observed": "enzyme activity", "mode": "inhibitor", "tested at": "1 µM", "measurement": "activity vs control", "result": "105%"}
{"Structure (SMILES)": "FC(F)c1nc2ccccc2n1-c1nc(N2CCOCC2)nc(N2CCOCC2)n1", "observed": "enzyme activity", "mode": "inhibitor", "tested at": "10 µM", "measurement": "remaining activity", "result": "84%"}
{"Structure (SMILES)": "CCOc1cc(-c2nncn2C)ccc1Nc1ncc2cc(C)nc(NCC(C)(C)C)c2n1", "observed": "enzyme activity", "mode": "inhibitor", "technique": "FRET", "tested at": "1 µM", "measurement": "inhibition", "result": "< 15%"}
{"Structure (SMILES)": "CS(=O)(=O)CCNCc1ccc(-c2ccc3ncnc(Nc4ccc(OCc5cccc(F)c5)c(Cl)c4)c3c2)o1", "observed": "cell-free assay", "tested at": "0.5 µM", "measurement": "remaining signal", "result": "98.5%"}
{"Structure (SMILES)": "COc1cc(/C=C/C(=O)CC(=O)/C=C/c2ccc(O)c(OC)c2)ccc1O", "observed": "enzyme activity", "mode": "inhibitor", "tested at": "1 µM", "measurement": "activity vs control", "result": "108%"}
{"Structure (SMILES)": "Cc1noc([C@H]2C[C@@H](c3ccc(C(F)(F)F)cc3)CN(C(=O)N3CCS(=O)(=O)C3)C2)n1", "observed": "cell-free assay", "technique": "competition with immobilised ligand", "tested at": "1 µM", "measurement": "remaining binding", "result": "100%"}
{"Structure (SMILES)": "Nc1nc(Nc2ccccc2)sc1C(=O)c1c(F)cccc1F", "observed": "enzyme activity", "mode": "inhibitor", "tested at": "10 µM", "measurement": "remaining activity", "result": "66%"}
{"Structure (SMILES)": "Cn1nc(C(=O)NCc2ccc(C(=O)O)cc2)cc1-c1ccc2[nH]ccc2c1", "observed": "cell-free assay", "technique": "competition with immobilised ligand", "tested at": "0.1 µM", "measurement": "remaining binding", "result": "62%"}
{"Structure (SMILES)": "CC(C)(C)c1nc(-c2cccc(NS(=O)(=O)c3c(F)cccc3F)c2F)c(-c2ccnc(N)n2)s1", "observed": "enzyme activity", "mode": "inhibitor", "technique": "radiometric", "tested at": "1 µM", "measurement": "remaining activity", "result": "78%"}
